From ChEMBL document CHEMBL4680142, “Thiazolidine-2,4-dione-based irreversible allosteric IKK-β kinase inhibitors: Optimization into in vivo active anti-inflammatory agents” (Eur J Med Chem, 2020)

Legend:
RAW264.7 [1] = experiment: Cytotoxicity against mouse RAW264.7 cells assessed as reduction in cell viability incubated for 24 hrs in presence of LPS by MTT assay; type: cell-based; conditions: RAW264.7, 24 h
Summary of the method: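 MTT viability in RAW 264.7 cells seeded at 1×10^5 cells/mL and incubated overnight. Compounds added with or without LPS (1 µg/mL) for 24 h. MTT for 4 h at 37 °C, formazan dissolved in DMSO, absorbance read at 540 nm. IC80 is the concentration reducing viability to 80% with LPS.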

[2] = molecular target: T1, Inhibitor of nuclear factor kappa-B kinase subunit beta (Homo sapiens, UniProt O14920); experiment: Allosteric inhibition of IKKbeta (unknown origin) using 5FAM-GRHDSGLDSMK-NH2 as substrate pretreated for 10 mins followed measured after 2 hrs by TR-FRET assay
T1 sequence (O14920 whole entry): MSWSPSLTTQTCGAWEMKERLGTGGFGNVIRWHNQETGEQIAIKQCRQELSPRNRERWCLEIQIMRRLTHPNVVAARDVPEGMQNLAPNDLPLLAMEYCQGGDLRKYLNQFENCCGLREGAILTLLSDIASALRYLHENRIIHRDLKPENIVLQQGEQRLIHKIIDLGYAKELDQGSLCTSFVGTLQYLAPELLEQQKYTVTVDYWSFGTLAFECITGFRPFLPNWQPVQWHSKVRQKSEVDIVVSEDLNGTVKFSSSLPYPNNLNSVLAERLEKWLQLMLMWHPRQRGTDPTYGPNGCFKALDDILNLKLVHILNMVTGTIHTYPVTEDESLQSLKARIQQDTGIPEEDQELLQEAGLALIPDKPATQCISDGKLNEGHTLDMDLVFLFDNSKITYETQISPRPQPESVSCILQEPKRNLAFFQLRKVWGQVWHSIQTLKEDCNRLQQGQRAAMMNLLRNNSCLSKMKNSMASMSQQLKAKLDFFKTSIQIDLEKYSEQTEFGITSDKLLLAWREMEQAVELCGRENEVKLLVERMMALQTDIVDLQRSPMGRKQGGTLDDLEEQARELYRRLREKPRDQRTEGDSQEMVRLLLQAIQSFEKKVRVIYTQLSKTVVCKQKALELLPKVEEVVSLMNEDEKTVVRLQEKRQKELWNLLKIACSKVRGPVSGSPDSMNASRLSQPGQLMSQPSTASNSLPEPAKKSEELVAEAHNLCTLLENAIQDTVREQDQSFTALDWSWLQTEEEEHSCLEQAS
Summary of the method: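 Enzyme: 0.5 µg/mL IKK2, in 10 mM Tris-HCl pH 7.2, 10 mM MgCl2, 0.05% NaN3, 1 mM DTT, 0.01% Tween-20. Compound at 10 µM pre-incubated 10 min, then 1 µM 5-FAM IκBα peptide and 3 µM ATP added. Reaction 2 h at room temperature. IMAP binding reagent/terbium detection mix added 15 h before reading. TR-FRET read with 340 nm excitation, emission 495/520 nm. Percent inhibition or IC50 derived.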

[3] = molecular target: T2, Inhibitor of nuclear factor kappa-B kinase subunit beta (Homo sapiens) (UniProt O14920); experiment: Allosteric inhibition of IKKbeta (unknown origin) at 0.001 to 30 uM using 5FAM-GRHDSGLDSMK-NH2 as substrate incubated for 10 mins followed by substrate addition and measured after 60 mins by TR-FRET assay relative to control; conditions: filed as negative allosteric modulator, dose 0.001-30 µM, time 70.0 min
T2 sequence (whole entry): T1 sequence (O14920 whole entry)
Summary of the method: (§1)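 IKK2 (0.5 µg/mL) in 10 mM Tris-HCl pH 7.2, 10 mM MgCl2, 0.05% NaN3, 1 mM DTT, 0.01% Tween-20, room temperature. Compound (30 to 0.001 µM, ten roughly three-fold dilutions) preincubated 10 min with enzyme. Reaction started with 1 µM 5FAM-IκBα peptide and 3 µM ATP, run 0, 20, 40 or 60 min. IMAP binding reagent/terbium donor detection, TR-FRET read at 495/520 nm. Kobs fitted against concentration by nonlinear regression.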

Mus musculus = experiment: Antiinflammatory activity against LPS-induced sepsis C57BL/6 mouse model assessed as organism survival rate at 5 to 50 mg/kg, po administered 1 hr before LPS stimulation and measured after 16 hrs relative to control; type: functional; conditions: dose 5-50 mg/kg, time 17 hrs
Summary of the method: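 Male C57BL/6 mice (6 or 10 weeks), water only for 24 h beforehand. Compound given orally at 5 or 50 mg/kg 1 h before intraperitoneal injection of LPS (Salmonella enterica serotype enteritidis, 25 mg/kg in PBS); controls received PBS. Survival monitored for 36 h.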

RAW264.7 [4] = experiment: Antiinflammatory activity against mouse RAW264.7 cells assessed as reduction in LPS-induced TNF-alpha level incubated for 1 hr followed by LPS stimulation and measured after 24 hrs by ELISA; type: functional, cell-based
Summary of the method: (§2)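 RAW 264.7 cells (DMEM, 10% FBS, 37 °C, 5% CO2) plated at 2×10^5 cells/mL and left overnight. Compounds (0.1, 1, 10 µM) or NS-398 given for 1 h, then LPS 10 ng/mL for 24 h. Culture medium assayed by ELISA: competitive colorimetric for PGE2/TNF-α, mouse DuoSet for TNF-α/IL-6. IC50 is the concentration lowering the mediator to 50%.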

[5] = molecular target: T1, Inhibitor of nuclear factor kappa-B kinase subunit beta; experiment: Allosteric inhibition of IKKbeta (unknown origin) using 5FAM-GRHDSGLDSMK-NH2 as substrate incubated for 10 mins followed by substrate addition and measured after 60 mins by TR-FRET assay
Summary of the method: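 Kinetic IMAP TR-FRET run with 0.5 µg/mL IKK2 in 10 mM Tris-HCl pH 7.2, 10 mM MgCl2, 0.05% NaN3, 1 mM DTT, 0.01% Tween-20. Compound (ten doses, 30 to 0.001 µM) pre-incubated with enzyme 10 min, then 1 µM IκBα-derived substrate and 3 µM ATP added. Room temperature. Reactions run 0, 20, 40 or 60 min. Ten-point curves fitted by nonlinear regression.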

[6] = Metabolic stability in human liver microsomes assessed as half life at 1 uM measured upto 1 hrs by LC-MS/MS analysis; type: ADME, Microsome
Summary of the method: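 Pooled human liver microsomes (0.5 mg/mL protein) with 1 µM compound at 37 °C. Reaction stopped at 0, 5, 15, 30 and 60 min and analysed by LC-MS/MS. Amount remaining expressed as % of initial concentration. Mibefradil run as reference.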

[7] = molecular target: T2, Inhibitor of nuclear factor kappa-B kinase subunit beta (Homo sapiens); experiment: Allosteric inhibition of IKKbeta (unknown origin) assessed as inactivation constant using 5FAM-GRHDSGLDSMK-NH2 as substrate incubated for 10 mins followed by substrate addition and measured upto 60 mins by TR-FRET assay; conditions: filed as negative allosteric modulator, time 70.0 min; summary of the method: as §1
RAW264.7 [8] = experiment: Antiinflammatory activity against mouse RAW264.7 cells assessed as reduction in LPS-induced PGE2 production at 10 uM incubated for 1 hr followed by LPS stimulation and measured after 24 hrs by ELISA (reference value: 33.64 ng/ml); type: functional; conditions: time 25 hrs; summary of the method: as §2
[9] = molecular target: T2, Inhibitor of nuclear factor kappa-B kinase subunit beta (Homo sapiens); experiment: Allosteric inhibition of IKKbeta (unknown origin) using 5FAM-GRHDSGLDSMK-NH2 as substrate at 0.001 to 30 uM pretreated for 10 mins followed by substrate addition measured immediately by TR-FRET assay; conditions: filed as negative allosteric modulator, dose 0.001-30 µM; summary of the method: as §1

Row | SMILES | IC80 (RAW264.7 [1]) | IC50 [2] | inhibition [3] | Survival (Mus musculus) | IC50 (RAW264.7 [4]) | IC50 [5] | half-life at 1 µM [6] | Kinact [7] | Activity (RAW264.7 [8]) | inhibition [9] | inhibition (RAW264.7 [4]; time 25.0 hrs)
1 | CN1CCN(CCCOc2ccc(N3C(=O)S/C(=C\c4ccc(Oc5ccc(C#N)cc5)cc4)C3=O)cc2)CC1 | > 10000 nM | 200 nM | -0.38% | 100% | 6270 nM | 204 nM | 20 min | 0.013 min⁻¹ | 16.53 ng/mL | -9.33% | –
2 | CN1CCN(CCCCCOc2cccc(N3C(=O)S/C(=C\c4ccc(Oc5ccc([N+](=O)[O-])cc5)cc4)C3=O)c2)CC1 | > 10000 nM | 220 nM | -3.88% | – | 5220 nM | 219 nM | 60 min | 0.027 min⁻¹ | 19.04 ng/mL | -5.63% | Dose-dependent effect
